Test results from ChEMBL document CHEMBL2086252, “Syntheses and evaluation of anticonvulsant activity of novel branched alkyl carbamates” (J Med Chem, 2012).
Active and inactive are the calls of the source. No cut-off for these calls is given here.

Columns and labels:
Mus musculus [1] = test: Neurotoxicity in albino CF1 mouse assessed as minimal motor impairment at 30 mg/kg, ip after 0.5 hrs by rotarod test; format: toxicity, organism-based; set-up: dose 30 mg/kg, route intraperitoneal; settings: in vivo
How it was run: (§1)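 Mice dosed ip at 30, 100 or 300 mg/kg, then tested 0.5 h and 4 h after administration in the MES or scMet test. Protection was recorded as animals protected over animals tested. Neurotoxicity was recorded as motor impairment or sedation, as animals affected over animals tested.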

Rattus norvegicus [2] = test: Ratio of ED50 for po dosed Sprague-Dawley albino rat to ED50 for ip dosed Sprague-Dawley albino rat by maximal electroshock-induced seizure test; format: functional
Rattus norvegicus [3] = test: Protective index, ratio of TD50 for po dosed Sprague-Dawley albino rat by rotarod test to ED50 for po dosed Sprague-Dawley albino rat by maximal electroshock seizures test; format: functional
How it was run: (§2)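 Protective index calculated as TD50/ED50, with TD50 and ED50 taken from the same species and dosing route.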

Rattus norvegicus [4] = test: Anticonvulsant activity in Sprague-Dawley albino rat assessed as protection against maximal electroshock-induced seizures at 30 mg/kg, po after 30 mins; format: functional, organism-based; set-up: dose 30 mg/kg
How it was run: (§3)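 Rats dosed orally. Anti-MES protection was scored as animals protected over animals tested at each time after dosing. Neurotoxicity was scored as motor impairment or sedation, as animals affected over animals tested.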

Mus musculus [5] = test: Anticonvulsant activity in albino CF1 mouse assessed as protection against subcutaneous metrazol-induced seizures at 300 mg/kg, ip after 0.5 hrs; format: functional, organism-based; set-up: dose 300 mg/kg; how it was run: as §1
Rattus norvegicus [6] = test: Anticonvulsant activity in ip dosed Sprague-Dawley albino rat assessed as protection against maximal electroshock-induced seizures; format: functional
How it was run: (§4)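 Quantitative testing: rats dosed orally or ip in MES and scMet tests, and mice dosed ip, including the 6 Hz (32 mA) psychomotor seizure test. ED50 and TD50 were reported in mg/kg with ranges in parentheses. Protective index was calculated as TD50/ED50.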

Mus musculus [7] = test: Neurotoxicity in albino CF1 mouse assessed as minimal motor impairment at 100 mg/kg, ip after 4 hrs by rotarod test; format: toxicity, organism-based; set-up: dose 100 mg/kg, route intraperitoneal; settings: in vivo; how it was run: as §1
Rattus norvegicus [8] = test: Neurotoxicity in pilocarpine-induced status epilepticus Sprague-Dawley albino rat model assessed as minimal motor impairment at 300 mg/kg, ip after 0.25 hr by rotarod test; format: toxicity, organism-based; set-up: dose 300 mg/kg, route intraperitoneal; settings: in vivo
How it was run: (§5)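 Rat pilocarpine status epilepticus model: test carbamate given at 0 or 30 min after the first observed Racine stage 3 motor seizure, which marks SE onset. Neurotoxicity was scored within the same model.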

Rattus norvegicus [9] = test: Neurotoxicity in pilocarpine-induced status epilepticus Sprague-Dawley albino rat model assessed as minimal motor impairment at 100 mg/kg, ip after 0.25 hr by rotarod test; format: toxicity, organism-based; set-up: dose 100 mg/kg, route intraperitoneal; settings: in vivo
Rattus norvegicus [10] = test: Protective index, ratio of TD50 for ip dosed Sprague-Dawley albino rat by rotarod test to ED50 for ip dosed Sprague-Dawley albino rat by subcutaneous metrazol seizures test; format: functional; how it was run: as §2
Mus musculus [11] = test: Neurotoxicity in albino CF1 mouse assessed as minimal motor impairment at 300 mg/kg, ip after 0.5 hrs by rotarod test; format: toxicity, organism-based; set-up: dose 300 mg/kg, route intraperitoneal; settings: in vivo; how it was run: as §1
Rattus norvegicus [12] = test: Anticonvulsant activity in Sprague-Dawley albino rat assessed as protection against maximal electroshock-induced seizures at 30 mg/kg, po after 4 hrs; format: functional, organism-based; set-up: dose 30 mg/kg; how it was run: as §3
[13] = Neurotoxicity in ip dosed albino CF1 mouse assessed as minimal motor impairment by rotarod test; format: toxicity, organism-based; settings: in vivo; how it was run: as §4
Rattus norvegicus [14] = test: Anticonvulsant activity in po dosed Sprague-Dawley albino rat assessed as protection against maximal electroshock-induced seizures; format: functional; how it was run: as §4
Rattus norvegicus [15] = test: Neurotoxicity in pilocarpine-induced status epilepticus Sprague-Dawley albino rat model assessed as minimal motor impairment at 30 mg/kg, ip after 2 hrs by rotarod test; format: toxicity, organism-based; set-up: dose 30 mg/kg, route intraperitoneal; settings: in vivo; how it was run: as §5
Mus musculus [16] = test: Neurotoxicity in albino CF1 mouse assessed as minimal motor impairment at 30 mg/kg, ip after 4 hrs by rotarod test; format: toxicity, organism-based; set-up: dose 30 mg/kg, route intraperitoneal; settings: in vivo; how it was run: as §1
Mus musculus [17] = test: Anticonvulsant activity in ip dosed albino CF1 mouse assessed as protection against subcutaneous metrazol-induced seizures; format: functional; how it was run: as §4
Rattus norvegicus [18] = test: Neurotoxicity in pilocarpine-induced status epilepticus Sprague-Dawley albino rat model assessed as minimal motor impairment at 30 mg/kg, ip after 0.5 hrs by rotarod test; format: toxicity, organism-based; set-up: dose 30 mg/kg, route intraperitoneal; settings: in vivo; how it was run: as §5
Rattus norvegicus [19] = test: Anticonvulsant activity in Sprague-Dawley albino rat assessed as protection against pilocarpine-induced status epilepticus at 130 mg/kg, ip administered 0 and 30 mins after status epilepticus onset
Mus musculus [20] = test: Anticonvulsant activity in albino CF1 mouse assessed as protection against subcutaneous metrazol-induced seizures at 100 mg/kg, ip after 4 hrs; format: functional, organism-based; set-up: dose 100 mg/kg; how it was run: as §1
Rattus norvegicus [21] = test: Anticonvulsant activity in po dosed Sprague-Dawley albino rat assessed as protection against subcutaneous metrazol-induced seizures; format: functional; how it was run: as §4
Rattus norvegicus [22] = test: Neurotoxicity in pilocarpine-induced status epilepticus Sprague-Dawley albino rat model assessed as minimal motor impairment at 100 mg/kg, ip after 2 hrs by rotarod test; format: toxicity, organism-based; set-up: dose 100 mg/kg, route intraperitoneal; settings: in vivo
Mus musculus [23] = test: Protective index, ratio of TD50 for ip dosed albino CF1 mouse by rotarod test to ED50 for ip dosed albino CF1 mouse by maximal electroshock seizures test; format: functional; how it was run: as §2
Rattus norvegicus [24] = test: Neurotoxicity in pilocarpine-induced status epilepticus Sprague-Dawley albino rat model assessed as minimal motor impairment at 100 mg/kg, ip after 4 hrs by rotarod test; format: toxicity, organism-based; set-up: dose 100 mg/kg, route intraperitoneal; settings: in vivo
Mus musculus [25] = test: Anticonvulsant activity in albino CF1 mouse assessed as protection against subcutaneous metrazol-induced seizures at 300 mg/kg, ip after 4 hrs; format: functional, organism-based; set-up: dose 300 mg/kg; how it was run: as §1
Rattus norvegicus [26] = test: Protective index, ratio of TD50 for ip dosed Sprague-Dawley albino rat by rotarod test to ED50 for ip dosed Sprague-Dawley albino rat by maximal electroshock seizures test; format: functional; how it was run: as §2
Rattus norvegicus [27] = test: Neurotoxicity in pilocarpine-induced status epilepticus Sprague-Dawley albino rat model assessed as minimal motor impairment at 100 mg/kg, ip after 1 hr by rotarod test; format: toxicity, organism-based; set-up: dose 100 mg/kg, route intraperitoneal; settings: in vivo
[28] = Neurotoxicity in ip dosed Sprague-Dawley albino rat assessed as minimal motor impairment by rotarod test; format: toxicity, organism-based; settings: in vivo; how it was run: as §4
Mus musculus [29] = test: Neurotoxicity in albino CF1 mouse assessed as minimal motor impairment at 100 mg/kg, ip after 0.5 hrs by rotarod test; format: toxicity, organism-based; set-up: dose 100 mg/kg, route intraperitoneal; settings: in vivo; how it was run: as §1
[30] = Neurotoxicity in po dosed Sprague-Dawley albino rat assessed as minimal motor impairment by rotarod test; format: toxicity, organism-based; settings: in vivo
How it was run: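 Rats dosed orally; 4 rats per time point after dosing. Neurotoxicity was scored as motor impairment or sedation and reported as number of animals affected over number tested.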

Rattus norvegicus [31] = test: Anticonvulsant activity in ip dosed Sprague-Dawley albino rat assessed as protection against pilocarpine-induced status epilepticus after 0.5 hrs; format: functional
How it was run: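 Pilocarpine status epilepticus model in rats. Number and severity of convulsive seizures were observed behaviourally.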

Mus musculus [32] = test: Anticonvulsant activity in albino CF1 mouse assessed as protection against subcutaneous metrazol-induced seizures at 30 mg/kg, ip after 0.5 hrs; format: functional, organism-based; set-up: dose 30 mg/kg; how it was run: as §1
Rattus norvegicus [33] = test: Neurotoxicity in pilocarpine-induced status epilepticus Sprague-Dawley albino rat model assessed as minimal motor impairment at 30 mg/kg, ip after 4 hrs by rotarod test; format: toxicity, organism-based; set-up: dose 30 mg/kg, route intraperitoneal; settings: in vivo; how it was run: as §5
Mus musculus [34] = test: Anticonvulsant activity in albino CF1 mouse assessed as protection against maximal electroshock-induced seizures at 100 mg/kg, ip after 4 hrs; format: functional, organism-based; set-up: dose 100 mg/kg; how it was run: as §1
Mus musculus [35] = test: Anticonvulsant activity in albino CF1 mouse assessed as protection against subcutaneous metrazol-induced seizures at 100 mg/kg, ip after 0.5 hrs; format: functional, organism-based; set-up: dose 100 mg/kg; how it was run: as §1
Mus musculus [36] = test: Anticonvulsant activity in ip dosed albino CF1 mouse assessed as protection against maximal electroshock-induced seizures; format: functional; how it was run: as §4
Mus musculus [37] = test: Neurotoxicity in albino CF1 mouse assessed as minimal motor impairment at 300 mg/kg, ip after 4 hrs by rotarod test; format: toxicity, organism-based; set-up: dose 300 mg/kg, route intraperitoneal; settings: in vivo; how it was run: as §1

In the case of `CCC(COC(N)=O)C(C)C` (racemic), the Activity (Mus musculus [1]) is reported as “Non-toxic”, the “Ratio ED50” value (Rattus norvegicus [2]) is reported as 4 and the “Ratio TD50/ED50” value (Rattus norvegicus [3]) is reported as 7.8. The Activity (Rattus norvegicus [4]) was “inactive”, the Activity (Mus musculus [5]) was “Active” and the ED50 (Rattus norvegicus [6]) was 16 mg/kg. For the same molecule, the Activity (Mus musculus [7]) was “Non-toxic”, the Activity (Rattus norvegicus [8]) was “Toxic” and the Activity (Rattus norvegicus [9]) was “Toxic”. For the same molecule, the “Ratio TD50/ED50” value (Rattus norvegicus [10]) was 1.3, the Activity (Mus musculus [11]) was “Toxic” and the Activity (Rattus norvegicus [12]) was “inactive”. The TD50 [13] was 157 mg/kg, the ED50 (Rattus norvegicus [14]) was 64 mg/kg and the Activity (Rattus norvegicus [15]) was “Non-toxic”. For the same molecule, the Activity (Mus musculus [16]) was “Non-toxic”, the ED50 (Mus musculus [17]) was 120 mg/kg and the Activity (Rattus norvegicus [18]) was “Non-toxic”. The Activity (Rattus norvegicus [19]) was “Active”, the Activity (Mus musculus [20]) was “inactive” and the ED50 (Rattus norvegicus [21]) was 35 mg/kg. For the same molecule, the Activity (Rattus norvegicus [22]) was “Non-toxic”, the “Ratio TD50/ED50” value (Mus musculus [23]) was 1.5 and the Activity (Rattus norvegicus [24]) was “Non-toxic”. For the same molecule, the Activity (Mus musculus [25]) was “inactive”, the “Ratio TD50/ED50” value (Rattus norvegicus [26]) was 3.6 and the Activity (Rattus norvegicus [27]) was “Non-toxic”. For the same molecule, the TD50 [28] was 58 mg/kg, the Activity (Mus musculus [29]) was “Non-toxic” and the TD50 [30] was greater than 500 mg/kg. The ED50 (Rattus norvegicus [31]) was 81 mg/kg, the ED97 (Rattus norvegicus [31]) was 114 mg/kg and the Activity (Mus musculus [32]) was “inactive”. For the same molecule, the Activity (Rattus norvegicus [33]) was “Non-toxic”, the Activity (Mus musculus [34]) was “inactive” and the Activity (Mus musculus [35]) was “inactive”. The ED50 (Mus musculus [36]) was 103 mg/kg and the Activity (Mus musculus [37]) was “Non-toxic”.
